Measurements taken from ChEMBL document CHEMBL1131110, “Deoxyadenosine bisphosphate derivatives as potent antagonists at P2Y1 receptors” (J Med Chem, 1998).
pEC50, pIC50: −log10 of the molar value. Active and inactive are the calls of the source. The calls are words filed in the database; no cut-off is given here.

Legend:
[1] = molecular target: P2Y purinoceptor 1 (Meleagris gallopavo) (UniProt P49652); assay: Agonist activity at P2Y1 receptor measured as capacity to stimulate phospholipase C in turkey erythrocyte membranes; NE=No effect; assay type: functional, cell membranes
Procedure, shortened: (§1)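 Turkey erythrocytes labelled with 2-[3H]myo-inositol in inositol-free DMEM for 18–24 h at 37 °C, 5% CO2. Ghosts made by hypotonic lysis. Labelled ghosts (~175 μg protein) incubated 5 min at 30 °C with 1 μM GTPγS and test nucleotide at pH 7.0 (HEPES, KCl, CaCl2, MgSO4, EGTA). Total [3H]inositol phosphates measured by anion-exchange chromatography. EC50 from four-parameter logistic fit. Efficacy is relative to a maximal 2-MeSATP response in the same experiment.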

[2] = molecular target: P2Y purinoceptor 1 (Meleagris gallopavo) (UniProt P49652); assay: Antagonist activity at P2Y1 receptor measured as capacity to inhibit phospholipase C stimulation elicited by 10 nM 2-MeSATP; Small inhibition at 30-100 uM; assay type: functional; settings: filed as antagonist
Procedure, shortened: (§2)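 The PLC assay uses [3H]inositol-labelled turkey erythrocyte ghosts (~175 μg protein) in HEPES buffer, pH 7.0, with 1 μM GTPγS. Ghosts are incubated 5 min at 30 °C with 10 nM 2-MeSATP plus graded analogue concentrations. [3H]inositol phosphates are separated by anion exchange. IC50 is the concentration inhibiting 50% of the 2-MeSATP response. Maximal inhibition is 100 minus residual stimulation at the top concentration. Each curve was run at least 3 times in duplicate or triplicate.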

[3] = molecular target: P2Y purinoceptor 1 (Meleagris gallopavo) (UniProt P49652); assay: Antagonist activity at P2Y1 receptor measured as capacity to inhibit phospholipase C stimulation elicited by 10 nM 2-MeSATP; NE=No effect; assay type: functional; procedure, shortened: as §2
[4] = molecular target: T1, P2Y purinoceptor 1 (Meleagris gallopavo, UniProt P49652); assay: Antagonist activity at P2Y1 receptor measured as capacity to inhibit 50% of phospholipase C stimulation elicited by 10 nM 2-MeSATP; assay type: functional
Procedure, shortened: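 Ghosts are incubated 5 min at 30 °C with 10 nM 2-MeSATP plus graded analogue concentrations. [3H]inositol phosphates are separated by anion exchange. Maximal inhibition is 100 minus residual stimulation at the top concentration. Each curve was run at least 3 times in duplicate or triplicate.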

[5] = molecular target: P2Y purinoceptor 1 (Meleagris gallopavo) (UniProt P49652); assay: Agonist activity at P2Y1 receptor measured as capacity to stimulate phospholipase C in turkey erythrocyte membranes; assay type: functional, cell membranes; procedure, shortened: as §1
[6] = molecular target: T1, P2Y purinoceptor 1; assay: Agonist activity at P2Y1 receptor measured as capacity to stimulate 50% phospholipase C in turkey erythrocyte membranes; assay type: functional, cell membranes; procedure, shortened: as §1
[7] = molecular target: P2Y purinoceptor 1 (Meleagris gallopavo) (UniProt P49652); assay: Antagonist activity at P2Y1 receptor measured as capacity to inhibit phospholipase C stimulation elicited by 10 nM 2-MeSATP; assay type: functional; procedure, shortened: as §2
[8] = molecular target: P2Y purinoceptor 1 (Meleagris gallopavo) (UniProt P49652); assay: Antagonist activity at P2Y1 receptor measured as capacity to inhibit phospholipase C stimulation elicited by 10 nM 2-MeSATP; No effect or small inhibition; assay type: functional; procedure, shortened: as §2
[9] = molecular target: P2Y purinoceptor 1 (Meleagris gallopavo) (UniProt P49652); assay: Agonist activity at P2Y1 receptor measured as capacity to stimulate phospholipase C in turkey erythrocyte membranes; No effect or small inhibition; assay type: functional, cell membranes; procedure, shortened: as §1

T1 sequence (P49652 whole entry): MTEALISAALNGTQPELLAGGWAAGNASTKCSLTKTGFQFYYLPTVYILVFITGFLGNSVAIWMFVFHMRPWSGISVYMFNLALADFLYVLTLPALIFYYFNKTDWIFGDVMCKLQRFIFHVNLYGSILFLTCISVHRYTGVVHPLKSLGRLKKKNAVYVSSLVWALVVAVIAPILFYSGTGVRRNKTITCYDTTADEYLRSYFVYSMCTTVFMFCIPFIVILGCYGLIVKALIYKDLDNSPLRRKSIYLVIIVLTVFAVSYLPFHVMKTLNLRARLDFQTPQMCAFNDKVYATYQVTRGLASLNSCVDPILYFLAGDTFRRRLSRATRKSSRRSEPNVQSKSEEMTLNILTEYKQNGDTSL
Chain of P2Y purinoceptor 1 (Meleagris gallopavo) (P49652 whole entry): as above

Row | Structure (SMILES) | Max increase [1] | pIC50 [4] | Max increase [5] | pEC50 [6] | Max inhibition [7] | further results
1 | CCCNc1ncnc2c1ncn2[C@H]1C[C@H](OP(=O)(O)O)[C@@H](COP(=O)(O)O)O1 | inactive |  |  |  |  | Max inhibition [2]: Partial antagonist
2 | O=C(Nc1ncnc2c1ncn2[C@H]1C[C@H](OP(=O)(O)O)[C@@H](COP(=O)(O)O)O1)c1ccccc1 | inactive |  |  |  |  | Max inhibition [3]: inactive
3 | Nc1ncnc2c1ncn2C1O[C@H](COP(=O)(O)OP(=O)(O)OC2O[C@H](CO)[C@@H](O)[C@H]2O)[C@@H](O)[C@H]1OP(=O)(O)O (stereo not given in full) |  | < 4.00 | 50% | < 4.00 | 50% | 
4 | Nc1ncnc2c1nc(Br)n2[C@H]1C[C@H](OP(=O)(O)O)[C@@H](COP(=O)(O)O)O1 | inactive | 4.44 |  |  | 100% | 
5 | C[n+]1cnc2c(ncn2[C@H]2C[C@H](OP(=O)(O)O)[C@@H](COP(=O)(O)O)O2)c1N | inactive | 4.26 |  |  | 100% | 
6 | Nc1ncnc2c1ncn2[C@H]1C[C@H](OP(O)(O)=S)[C@@H](COP(O)(O)=S)O1 |  | 4.06 | 9% |  | 91% | 
7 | Nc1nc(Cl)nc2c1ncn2[C@H]1C[C@H](OP(=O)(O)O)[C@@H](COP(=O)(O)O)O1 |  | 5.70 | 19% | 6.19 | 80% | 
8 | O=c1[nH]cnc2c1ncn2[C@H]1C[C@H](OP(=O)(O)O)[C@@H](COP(=O)(O)O)O1 | inactive |  |  |  |  | Max inhibition [2]: Partial antagonist
9 | CN(C)c1ncnc2c1ncn2[C@H]1C[C@H](OP(=O)(O)O)[C@@H](COP(=O)(O)O)O1 | inactive | 4.33 |  |  | 70% | 
10 | O=P(O)(O)OC[C@H]1O[C@@H](n2cnc3c(Cl)ncnc32)C[C@@H]1OP(=O)(O)O |  |  |  |  |  | Max inhibition [8]: inactive; Max increase [9]: inactive
11 | NCCCCCCNc1ncnc2c1ncn2[C@@H]1O[C@H](COP(=O)(O)O)[C@@H](O)[C@H]1OP(=O)(O)O | inactive |  |  |  |  | Max inhibition [3]: inactive
12 | O=P(O)(O)OC[C@H]1O[C@@H](n2cnc3c2ncn2ccnc32)C[C@@H]1OP(=O)(O)O | inactive |  |  |  |  | Max inhibition [3]: inactive
13 | CSc1nc(N)c2ncn([C@H]3C[C@H](OP(=O)(O)O)[C@@H](COP(=O)(O)O)O3)c2n1 |  | 5.68 | 22% | 6.26 | 77% | 
14 | CCNc1ncnc2c1ncn2[C@H]1C[C@H](OP(=O)(O)O)[C@@H](COP(=O)(O)O)O1 | inactive | 5.97 |  |  | 100% | 
15 | CC(C)(COP(=O)(O)OP(=O)(O)OC[C@H]1O[C@@H](n2cnc3c(N)ncnc32)[C@H](OP(=O)(O)O)[C@@H]1O)C(O)C(=O)NCCC(=O)NCCS (stereo not given in full) |  | 4.14 | 43% | < 4.00 | 72% | 

Continued, in another order:

Row | Max increase [1] | pIC50 [4] | Max increase [5] | pEC50 [6] | Max inhibition [7] | Structure (SMILES) | further results
16 |  | 6.49 | 13% |  | 90% | CNc1ncnc2c1ncn2C1OC(COP(=O)(O)O)CC1OP(=O)(O)O (stereo not given) | 
17 |  | 5.24 | 12% | 5.20 | 87% | Nc1ncnc2c1ncn2[C@H]1C[C@H](OP(=O)(O)O)[C@@H](COP(=O)(O)O)O1 | 
18 |  | 5.07 | 25% | 5.86 | 75% | Nc1ncnc2c1ncn2[C@@H]1O[C@H](COP(=O)(O)O)[C@@H](O)[C@H]1OP(=O)(O)O | 
19 |  | 4.90 |  | 4.39 |  | Nc1ncnc2c1ncn2[C@@H]1O[C@H](COP(=O)(O)O)[C@H]2O[P@](=O)(O)O[C@H]21 | 
20 |  |  | 43% |  | 73% | Nc1ncnc2c1ncn2[C@@H]1O[C@H](COP(=O)(O)O)[C@H]2OP(=O)(O)O[C@H]21 | 
21 | inactive | 4.54 |  |  | 78% | CSc1ncnc2c1ncn2[C@H]1C[C@H](OP(=O)(O)O)[C@@H](COP(=O)(O)O)O1 | 
22 | inactive |  |  |  |  | Nc1ncnc2c1ncn2C1OC(CCl)CC1OP(=O)(O)O (stereo not given) | Max inhibition [3]: inactive
23 |  | 4.91 | 35% | 4.89 | 65% | CO[C@@H]1[C@H](OP(=O)(O)O)[C@@H](COP(=O)(O)O)O[C@H]1n1cnc2c(N)ncnc21 | 
24 |  | 5.38 | 21% | 5.89 | 77% | Nc1ncnc2c1ncn2[C@@H]1O[C@H](COP(=O)(O)O)[C@@H](OP(=O)(O)O)[C@H]1O | 
25 |  | 4.96 | 16% | 5.08 | 81% | Nc1ncnc2c1ncn2C1OC(COP(=O)(O)O)CC1OP(=O)(O)O (stereo not given) | 
